This is an account of results in the RNAGym collection of RNA variant scans (doi:10.1126/science.aae0568).

This sample holds only a part of the variants without activity.

B1: tRNA (parent)
chain: GUUCCGUUGGCGUAAUGGUAACGCGUCUCCCUCCUAAGGAGAAGACUGCGGGUUCGAGUCCCGUACGGAACG

Variants of B1 are the subject of this data set. Nature of the data set: yeast fitness relative to wild type (ratio to wild type); higher = fitter; tRNA-Arg(CCU), competitive growth, 37 C, YPD. An outline of the steps: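 Variants of the tRNA-Arg(CCU) gene were chemically synthesised with a 3% per-site mutation rate across 69 sites and placed at the native genomic locus in Saccharomyces cerevisiae. Six parallel replicates of the pooled strains were competed in YPD at 37°C for 24 hours, and gene amplicons from the start and end populations were read by 100-nucleotide paired-end sequencing. Darwinian fitness relative to wild type was derived from changes in genotype frequencies. Genotypes required ≥ 100 starting reads, and estimates < 0.5 were set to 0.5.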
For the variant GUUCCGCUGGCGUAAUGGUAACGUGUCUCCCUCCUAAGGAGAAGACUGCGGGUACGAGUCCCGUACGGAACG [U7C C24U U54A], the yeast fitness is no more than 0.5.
GUUCCGCUGGCGUAAUGGUAACGCGUCUCCCUCCUAAGGAGAAGAUUGCGGGUUCGAGGCCCGUACUGAACG [U7C C46U U59G G67U]: the yeast fitness was no more than 0.5.
As to GUUCCGCUGACGUAAUGGAAACGCGUCUCCCUCCUAAGGAGAACACUGCGGGUUCGAGUCCCGUACCGAACG [U7C G10A U19A G44C G67C], the yeast fitness was no more than 0.5.
Take GUUCCGCUGGCGUAAUGGUAACGCGUCUCCCUCCUAAGGAGAAGAAUGCGAGAUCGAGUCCAGUACGAAACG [U7C C46A G51A U53A C62A G68A]: the yeast fitness is 0.579.
In the case of GUUCCGCUGGCGUAAUGGUAACGCGUCUCCCUCCUAAGGAGAAGACUGCGGGUUCGAGUCACGUACGGAACG [U7C C61A], the yeast fitness is 0.678.
For the variant GUUCCGCUGGCGUAAUGGUAACGCGUCUCCCUCCUAAGGAGAAGACUGCGGGUUCGAGUCCUGUAGGGAACG [U7C C62U C66G], the yeast fitness was no more than 0.5.
Under GUUCCGCUGGCGUAAUGGUAACGCCUCUCGCUUCUAAGGAGAAGGCGGCCGGUUCGAGUCCCAUACGGAACG [U7C G25C C30G C33U A45G U47G G50C G63A] stands no more than 0.5.
Consider GUUCCGCUGGCGUAAUGGUAACGCGUCUCCCUCCUAAAGAGAAGACUGCGGGUUCGACUCCCGUACGGAACG [U7C G38A G58C], for which the yeast fitness came out at 0.648.
In the case of GUUCCGCUGGCGUAAUGGUAACGCGUCUCCCUGCUAAGGAGAAGACUGCGGGUUCGAGCCCCGUACGGAACG [U7C C33G U59C] it was 0.59; in that of GUUCCGCUGGCAUAAUGGUCGCGAGUAUCCCUCCUCAGGAGAAGACUGCGGGUUCGAGUCCCGUACGGAACG [U7C G12A A20C A21G C24A C27A A36C], no more than 0.5.
Under GUUCCGCUGGCGUAAUGGUAACGCGUCUCCCUCCUAAGGAGAAGACUGCGGGUUCGAGUUCCGUACGGAACG [U7C C60U] stands 0.785.
Consider GUUCCGCUGGCGUAAUGGUAACGCGUCUCCCUCCUAAGGAGAAGACUGCGGGUUCGAGUGCCGUACGGAACG [U7C C60G], for which the yeast fitness amounted to 0.583.
Under GUUCCGCUGGCGUAAUGGUAACGCGUCUCCCUCCUAAGGAGAAGACUGCGGGUUCGAGUACCGUACGGAACG [U7C C60A] stands 0.674; under GUUCCGCUGGCGUAAUGGUAACGCGUCUCCCUCCUAAGGAGAAGACUGUGGGUUCAAGUCCCGUCCGGAACG [U7C C49U G56A A65C], 0.607.
As to GUUCCGCUGGCGUAAUGGUAACGCGUUUCCCUGGUAAGGAGAAAACUGCAGAUUCGAGUCCCGUACGGAACG [U7C C27U C33G C34G G44A G50A G52A], the yeast fitness is no more than 0.5.
Under GUUCCGCUGGCGUAAUGGUAACGCGUCUCCCUUCUAAGGAGAAGACUGUGGGUUCGAGUCCCGUACGGAUCG [U7C C33U C49U A70U] stands no more than 0.5; under GUUCCGCUGGCGUAAUGGUAACGCGUCUCCCUCUUAAGGAGAAGACUGCGGGUUCGAGUCCCGUACGGAACG [U7C C34U], 0.699.
As for GUUCCGCUGGCGUAAUGGUAACGCAUCUCCCUCCUAAGGAGAAGACUGCGGGUUAGAGUCCCGUACGGAACG [U7C G25A C55A], the yeast fitness was no more than 0.5.
Regarding GUUCCGCUGGCGUAAUGGUAACGCGUCUCCCUACUAAGGAGAAGACUGAGGGUUCGAGUCCCGUACGGAACG [U7C C33A C49A], the yeast fitness is no more than 0.5.
As for GUUCCGCUGGCGUAAUGCUAACGCGUCUCCCUCCUAAGGAGAAGACUGCGGGUUCGAGUCUCGUACGGAACG [U7C G18C C61U], the yeast fitness was no more than 0.5.
For GUUCCGCUGGCGUAAUGGUAACGCGUCUCCCUUCUAAGGAGAAGACUGCGGGCUCGAGUCCCGUACGGAACG [U7C C33U U53C], the yeast fitness came to 0.599.
Under GUUCCGCUGGCGUAAUGGUAACGCGUCUCCGUCUUAAGGAGAAGACUGCGGGUUUGAAUCUCGUACGGAACG [U7C C31G C34U C55U G58A C61U] stands 0.666; under GUUCCGCUGGCGUAAUGGUAACGCGUCUCCCUUCUAAGGAGAAGACUGCGGGUUCGAGUCCCGUACGGAACG [U7C C33U], 0.713; under GUUCCGCUGACGUAAUGGUAACGGGUCUCCCUCUUAAGGAGAUGACUGCGGGUUCGAGUCCCGUACGGAACG [U7C G10A C24G C34U A43U], no more than 0.5.
Under GUUCCGCUGGCGUAAUGGUAACGCCUCUCCCUCCUAAGGAGGAGACUGCGGGUUCGAGUCCCGUACGGAACG [U7C G25C A42G] stands 0.567; under GUUCCGCUGGCGUAAUGGUAACCCGUCUCCCUCCUAAGGAGAAGACUGCGGGUUCGAGUCCCGUACGGAACG [U7C G23C], 0.671; under GUUCCGCUGGCGUAAUGGUAACGCGUCUUCCUCCUAAGGAGAAGAUUGCGGGUUCGAGUCCCGUUCGGAACG [U7C C29U C46U A65U], no more than 0.5.
For the variant GUUCCGCUGGCGUAAUGGUAACGCGUCUCACUCCUAAGGAGAAGACUGCGGGUUCGAGUACCGUACGGAACG [U7C C30A C60A], the yeast fitness was no more than 0.5.
In the case of GUUCCGCUGGCGUAAUGGUAACGCGUCUCUCUCCUAAGGAGAAGACUGCGGGUUCGAGUCCCGUAGGGAACG [U7C C30U C66G] it was no more than 0.5; in that of GUUCCGCUGGCGUAAUGGUAACGCGUCUCCCUCCUAAGGAGAAGACUGCGGGUUCGAGUCGCGUGCGGAACG [U7C C61G A65G], 0.57.
Under GUUCCGCUGGCGUAAUGGUAACGCGUCUCCCUCCUAAGGAGAAGACUGCGGGUUCGAGUCGCGUCCGGAACG [U7C C61G A65C] stands no more than 0.5; under GUUCCGCUGGCGUAAUGGUAACGCGUCUCCCUCCUAAGGAGAAGACUGAGGGUUCGAGUCCCGUACUGAACG [U7C C49A G67U], 0.59; under GUUCCGCUGGCGUAAUGAUAACGCGUCUCUCUCAUAAGGAGAAGACUGCGGGUUCGAGUCCCGUACGGAACG [U7C G18A C30U C34A], no more than 0.5.
Under GUUCCGCUCGCGUAAUGGUGACGCGUCUCCCUCCUAAGGAAAAGACUGCGGGUUCGAGUCCCGUACGGAACG [U7C G9C A20G G41A] stands no more than 0.5; under GUUCCGCUGGCAUAAUGGUAACGCGUCUCCCUCCUAAGGAGAAGCCUGUGGGUUCGAGUCGCGUCCGGAACG [U7C G12A A45C C49U C61G A65C], no more than 0.5.
GUUCCGCUGACGUAAUGGUAACGCGUCUCCCUCCUAAGGAGAAGACUGCCGGUUCGAGUCCCGUACGGAACG [U7C G10A G50C]: the yeast fitness is no more than 0.5.
For GUUCCGCUGGCGUAAUGGUAACGCGUCUCCGUCCUAAGGAGAAGACUGCGGGUUCGAGUCCCGUUCGGAACG [U7C C31G A65U], the yeast fitness was determined as 0.664.
In the case of GUUCCGCUGGCGUAAUGGUAACACGUCUCCCUGCUAAGGAGAAGACUGCGGGUUCGAGUCCCGUACGGAACG [U7C G23A C33G] it was no more than 0.5.
